# From ChEMBL document CHEMBL1129383, “Potent immunosuppressants, 2-alkyl-2-aminopropane-1,3-diols” (J Med Chem, 1996)
# What was measured:
# [1] = tested on: Rattus norvegicus; assay: Mean survival time of rats after skin allograft (intraperitoneal administration) at 10 mg/kg; assay type: functional
# Procedure, shortened: (§1)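 LEW rat (male, 4 wk) dorsal skin grafted onto lateral thorax of F344 rats (male, 4 wk). Compounds in 20% (hydroxypropyl)-β-cyclodextrin given ip daily for 10 days from transplant day. Grafts inspected daily until rejection (>90% necrosis of graft epithelium); mean survival time in days ± SD, n = 4–5, Mann-Whitney U test. "Toxic" means animals died.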
# [2] = tested on: Rattus norvegicus; assay: Mean survival time of rats after skin allograft (intraperitoneal administration) at 30 mg/kg; toxic - animals died; assay type: ADME, organism-based; set-up: dose 30 mg/kg, route intraperitoneal; settings: in vivo, ip; procedure, shortened: as §1
# [3] = Immunosuppressive activity on mouse allogenic MLR in vitro; assay type: functional
# Procedure, shortened: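 Responders were BALB/c spleen cells (5 × 10⁵, H-2^d). Stimulators were an equal number of C57BL/6 spleen cells (H-2^b) treated with mitomycin C for 30 min at 37 °C. Co-culture in RPMI 1640 with 5 × 10⁻⁵ M 2-mercaptoethanol, 10% FCS and varied compound, 4 days at 37 °C, 5% CO₂. Proliferation read by MTT. IC50 is the mean of triplicates.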
# [4] = tested on: Rattus norvegicus; assay: Mean survival time of rats after skin allograft (intraperitoneal administration) at 3 mg/kg; assay type: functional; procedure, shortened: as §1
# [5] = tested on: Rattus norvegicus; assay: Mean survival time of rats after skin allograft (intraperitoneal administration) at 20 mg/kg; assay type: functional; procedure, shortened: as §1
# [6] = tested on: Rattus norvegicus; assay: Mean survival time of rats after skin allograft (intraperitoneal administration) at 1 mg/kg; assay type: functional; procedure, shortened: as §1
# [7] = tested on: Rattus norvegicus; assay: Mean survival time of rats after skin allograft (intraperitoneal administration) at 0.3 mg/kg; assay type: functional; procedure, shortened: as §1
# [8] = tested on: Rattus norvegicus; assay: Mean survival time of rats after skin allograft (intraperitoneal administration) at 0.1 mg/kg; assay type: functional; procedure, shortened: as §1
# [9] = tested on: Rattus norvegicus; assay: Mean survival time of rats after skin allograft (intraperitoneal administration) at 20 mg/kg; toxic - animals died; assay type: ADME, organism-based; set-up: dose 20 mg/kg, route intraperitoneal; settings: in vivo, ip; procedure, shortened: as §1
# [10] = tested on: Rattus norvegicus; assay: Mean survival time of rats after skin allograft (intraperitoneal administration) at 1 mg/kg; toxic - animals died; assay type: ADME, organism-based; set-up: dose 1 mg/kg, route intraperitoneal; settings: in vivo, ip; procedure, shortened: as §1
# [11] = tested on: Rattus norvegicus; assay: Mean survival time of rats after skin allograft (intraperitoneal administration) at 10 mg/kg; toxic - animals died; assay type: ADME, organism-based; set-up: dose 10 mg/kg, route intraperitoneal; settings: in vivo, ip; procedure, shortened: as §1
# [12] = tested on: Rattus norvegicus; assay: Mean survival time of rats after skin allograft (oral administration) at 30 mg/kg; toxic - animals died; assay type: ADME, organism-based; set-up: dose 30 mg/kg, route oral; settings: in vivo
# Procedure, shortened: as §1, with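 “5% (hydroxypropyl)methylcellulose” for “20% (hydroxypropyl)-β-cyclodextrin”, “orally,” for “ip”, “SD.” for “SD, n = 4–5, Mann-Whitney U test.”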
# [13] = tested on: Rattus norvegicus; assay: Mean survival time of rats after skin allograft (oral administration) at 1 mg/kg; assay type: functional
# Procedure, shortened: as §1, with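 “5% (hydroxypropyl)methylcellulose” for “20% (hydroxypropyl)-β-cyclodextrin”, “orally,” for “ip”, “SD.” for “SD, n = 4–5, Mann-Whitney U test.”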
# [14] = tested on: Rattus norvegicus; assay: Mean survival time of rats after skin allograft (oral administration) at 0.1 mg/kg; assay type: functional
# Procedure, shortened: as §1, with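 “5% (hydroxypropyl)methylcellulose” for “20% (hydroxypropyl)-β-cyclodextrin”, “orally,” for “ip”, “SD.” for “SD, n = 4–5, Mann-Whitney U test.”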
# [15] = tested on: Rattus norvegicus; assay: Mean survival time of rats after skin allograft (oral administration) at 10 mg/kg; assay type: functional
# Procedure, shortened: as §1, with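 “5% (hydroxypropyl)methylcellulose” for “20% (hydroxypropyl)-β-cyclodextrin”, “orally,” for “ip”, “SD.” for “SD, n = 4–5, Mann-Whitney U test.”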
# [16] = tested on: Rattus norvegicus; assay: Mean survival time of rats after skin allograft (oral administration) at 0.3 mg/kg; assay type: functional
# Procedure, shortened: as §1, with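 “5% (hydroxypropyl)methylcellulose” for “20% (hydroxypropyl)-β-cyclodextrin”, “orally,” for “ip”, “SD.” for “SD, n = 4–5, Mann-Whitney U test.”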
# [17] = tested on: Rattus norvegicus; assay: Mean survival time of rats after skin allograft (oral administration) at 3 mg/kg; assay type: functional
# Procedure, shortened: as §1, with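 “5% (hydroxypropyl)methylcellulose” for “20% (hydroxypropyl)-β-cyclodextrin”, “orally,” for “ip”, “SD.” for “SD, n = 4–5, Mann-Whitney U test.”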
# [18] = tested on: Rattus norvegicus; assay: Mean survival time of rats after skin allograft (oral administration) at 100 mg/kg; toxic - animals died; assay type: ADME, organism-based; set-up: dose 100 mg/kg, route oral; settings: in vivo
# Procedure, shortened: as §1, with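 “5% (hydroxypropyl)methylcellulose” for “20% (hydroxypropyl)-β-cyclodextrin”, “orally,” for “ip”, “SD.” for “SD, n = 4–5, Mann-Whitney U test.”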
# [19] = species: Mus musculus; assay: Effect of compound on IL-2 production from alloantigen-stimulated mouse spleen cells; assay type: functional, cell-based
# Procedure, shortened: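 BALB/c spleen cells at 5×10^6 cells/mL co-cultured with an equal number of mitomycin C-pretreated C57BL/6 spleen cells, with or without test compound, in RPMI 1640 with 5×10^-5 M 2-mercaptoethanol and 10% FCS; 48 h at 37 °C. Supernatant IL-2 activity measured by IL-2-dependent CTLL-2 proliferation, given in units/mL.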
# [20] = tested on: Rattus norvegicus; assay: Mean survival time of rats after skin allograft (oral administration) at 30 mg/kg; assay type: functional
# Procedure, shortened: as §1, with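 “5% (hydroxypropyl)methylcellulose” for “20% (hydroxypropyl)-β-cyclodextrin”, “orally,” for “ip”, “SD.” for “SD, n = 4–5, Mann-Whitney U test.”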
# [21] = tested on: Rattus norvegicus; assay: Mean survival time of rats after skin allograft (intraperitoneal administration) at 30 mg/kg; assay type: functional; procedure, shortened: as §1
# [22] = tested on: Rattus norvegicus; assay: Mean survival time of rats after skin allograft (intraperitoneal administration) at 100 mg/kg; toxic - animals died; assay type: ADME, organism-based; set-up: dose 100 mg/kg, route intraperitoneal; settings: in vivo, ip; procedure, shortened: as §1
smiles,measurement,setting,value
CCCCCCCCCCCCCCCC[C@@H](O)[C@H](O)C(N)(CO)CO,MST,[1],11.8 days
same,MST,[2],Toxic
same,IC50,[3],0.32 µM
same,MST,[4],9.2 days
same,MST,[5],15 days
same,MST,[6],8.2 days
CCCCCCCCCCCCCC(N)(CO)CO,IC50,[3],0.012 µM
CCCCCCCCCCCCCCCCC(N)(CO)CO,IC50,[3],0.01 µM
same,MST,[4],41.8 days
same,MST,[7],14.3 days
same,MST,[8],10.5 days
same,MST,[6],38.5 days
same,MST,[9],Toxic
CCCCCCCCCCCCC(N)(CO)CO,IC50,[3],0.27 µM
CCCCCCCCC(N)(CO)CO,IC50,[3],3.7 µM
CCCCCCCCCCCCCCCCCCCCCCC(N)(CO)CO,IC50,[3],1.6 µM
CCCCCCCCCCC(N)(CO)CO,IC50,[3],0.44 µM
CCCCCCCCCCCCC/C=C/C[C@H]1OC(=O)[C@](N)(CO)[C@@H]1O,IC50,[3],0.0036 µM
CCCCCCC(O)CCCCCC/C=C/C[C@@H](O)[C@H](O)[C@@](N)(CO)C(=O)O (stereo partly specified),IC50,[3],0.0063 µM
same,MST,[10],Toxic
same,MST,[7],9.6 days
same,MST,[8],7.6 days
CCCCCCCCCCCCCCCCCCC(N)(CO)CO,IC50,[3],0.012 µM
same,MST,[4],17.6 days
same,MST,[7],11.2 days
same,MST,[11],Toxic
same,MST,[6],14.8 days
CCCCCCCCCCCCCCCCCCCCC(N)(CO)CO,IC50,[3],0.19 µM
CCCCCCCCCCCCCCCC(N)(CO)CO,MST,[12],Toxic
same,MST,[13],35.5 days
same,IC50,[3],0.0029 µM
same,MST,[14],18.8 days
same,MST,[15],8.3 days
same,MST,[11],Toxic
same,MST,[16],28.5 days
same,MST,[17],47 days
CCCCCCCCCCCCC/C=C/C[C@@H](O)[C@H](O)C(N)(CO)CO,MST,[1],14 days
same,MST,[2],Toxic
same,IC50,[3],0.056 µM
same,MST,[4],9.8 days
same,MST,[5],16.6 days
same,MST,[6],8.2 days
CCCCCCC(O)CCCCCC/C=C/C[C@@H](O)[C@H](O)C(N)(CO)CO (stereo partly specified),MST,[1],11.8 days
same,MST,[2],Toxic
same,IC50,[3],0.0047 µM
same,MST,[4],9.2 days
same,MST,[5],13.4 days
same,MST,[6],8.2 days
CCCCCCCCCCCCC/C=C/C[C@H]1OC(=O)[C@](N)(CO)[C@H]1O,IC50,[3],0.01 µM
CCCCCCCCCCCCCCC(N)(CO)CO,MST,[18],Toxic
same,MST,[13],24.4 days
same,IC50,[3],0.0059 µM
same,MST,[4],44.4 days
same,MST,[14],10.3 days
same,MST,[7],23.1 days
same,MST,[15],46.4 days
same,MST,[11],Toxic
same,IC50,[19],> 1 µM
same,MST,[20],52.2 days
same,MST,[8],11.2 days
same,MST,[6],39 days
same,MST,[16],13.6 days
same,MST,[17],36.4 days
CCCCCCCCCCCCC/C=C/C[C@@H](O)[C@H](O)[C@@](N)(CO)C(=O)O,IC50,[3],0.0012 µM
same,MST,[10],Toxic
same,MST,[7],10.6 days
same,MST,[8],9 days
CCCCCCC(O)CCCCCCCCC[C@@H](O)[C@H](O)C(N)(CO)CO (stereo partly specified),MST,[1],12.2 days
same,IC50,[3],1.63 µM
same,MST,[4],11 days
same,MST,[21],12.5 days
same,MST,[22],Toxic
same,MST,[6],9.2 days
C/C=C/C[C@@H](C)[C@@H](O)[C@H]1C(=O)N[C@@H](CC)C(=O)N(C)CC(=O)N(C)[C@@H](CC(C)C)C(=O)N[C@@H](C(C)C)C(=O)N(C)[C@@H](CC(C)C)C(=O)N[C@@H](C)C(=O)N[C@H](C)C(=O)N(C)[C@@H](CC(C)C)C(=O)N(C)[C@@H](CC(C)C)C(=O)N(C)[C@@H](C(C)C)C(=O)N1C [CYCLOSPORINE],MST,[13],8.5 days
same,MST,[21],19.4 days
same,MST,[15],13.5 days
same,MST,[20],20.5 days
same,MST,[6],7.6 days
same,MST,[17],10.3 days
CCCCCCC(=O)CCCCCC/C=C/C[C@@H](O)[C@H](O)[C@@](N)(CO)C(=O)O [MYRIOCIN],IC50,[3],0.003 µM
same,MST,[10],Toxic
